According to PubChem BioAssay AID504390 (Broad Institute, 2011):
Activity calls are given as the source filed them.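 How the source made its calls: active means signal-lowering compounds whose fitted half-maximal concentration is at most ten times the top tested dose; inconclusive means flat fit at 30 to 70% inhibition, or poor fit; inactive means the rest.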

Assays:
[1] = Hsp90 function inhibitors in yeast, dose response, S. cerevisiae, luminescence, dry powder, set 2 (AID 504390); details: S. cerevisiae GRE-lacZ reporter, Hsp90 function, luminescence; at 26 µM (top of the series)
Outline: (§1)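 Timing: 75 min compound and steroid exposure, 30 °C, shaking; System: yeast GRE-driven β-galactosidase reporter strain; Control set: radicicol 5 µM as positive control; Medium: SD-ADE yeast medium; Dosing: compounds delivered by pin transfer; Also added: DOC steroid, 20 µM stock; Signal: β-galactosidase luminescence after 25 min development at 30 °C.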

[2] = test system: S. cerevisiae GRE-lacZ reporter, Hsp90 function, luminescence; assay: as above
Outline: as §1

Structure (SMILES) | activity change, negative = inhibition [1] | AC50 [2] [µM]
O=C(Cn1c2ccccc2c2nc3n(c(=O)c21)CCS3)N1CC=CC1 | 20.7% (inactive) | –
COC(=O)Cn1nc(C2CCCCC2)c2ccccc21 | – | 3.56
CCc1nn(CC(=O)OC)c2ccccc12 | 35.3% (inactive) | –
COC(=O)Cn1nc(C2CC2)c2ccccc21 | -20.4% (inactive) | –
O=C(O)Cn1c2ccccc2c2nc3n(c(=O)c21)CCS3 | 10.8% (inactive) | –
COC(=O)Cn1nc(C(C)(C)C)c2ccccc21 | – | 20.7
O=C(Cn1c2ccccc2c2nc3n(c(=O)c21)CCS3)N1CCC(F)(F)CC1 | 4.34% (inactive) | –
COC(=O)Cn1nc(-c2ccccc2)c2cccnc21 | – | 25.8
O=C(Cn1c2ccc(F)cc2c2nc3n(c(=O)c21)CCS3)N1CCCC1 | 39.4% (inactive) | –
COC(=O)Cn1nc(-c2cccc(OC)c2)c2ccccc21 | – | 4.18
O=C(Cn1c2ccccc2c2nc3n(c(=O)c21)CCS3)N1CCC(F)(F)C1 | 29.5% (inactive) | –
CN1CCN(C(=O)Cn2c3ccccc3c3nc4n(c(=O)c32)CCS4)CC1 | 52.6% (inactive) | –
c1ccc(-c2nn(Cc3nnco3)c3ccccc23)cc1 | -30.7% (inactive) | –
CC1(O)CN(C(=O)Cn2c3ccccc3c3nc4n(c(=O)c32)CCS4)C1 | 25.6% (inactive) | –
O=C(Cn1c2ccccc2c2nc3n(c(=O)c21)CCS3)N1CCCCC1 | – | 26.1
O=C(Cn1c2ccccc2c2nc3n(c(=O)c21)CCS3)N1CCCC1 | -14.7% (inactive) | –
COC(=O)n1nc(-c2ccccc2)c2ccccc21 | 10.4% (inactive) | –
COC(=O)Cn1nc(-c2cccc(C)c2)c2ccccc21 | – | 3.59
